Data taken from ChEMBL document CHEMBL1124440, “Resolved N,N-dialkylated 2-amino-8-hydroxytetralins: stereoselective interactions with 5-HT1A receptors in the brain” (J Med Chem, 1989).

Assays:
[1] = biological target: T1, Tryptophan 5-hydroxylase 1 (Rattus norvegicus) (UniProt P09810); assay: Compound was tested for its effect on NSD 1015 induced accumulation of 5-HTP(ng/g) in rats in corpus striatum at a dosage of 10 umol/kg; format: functional
T1 sequence (whole entry): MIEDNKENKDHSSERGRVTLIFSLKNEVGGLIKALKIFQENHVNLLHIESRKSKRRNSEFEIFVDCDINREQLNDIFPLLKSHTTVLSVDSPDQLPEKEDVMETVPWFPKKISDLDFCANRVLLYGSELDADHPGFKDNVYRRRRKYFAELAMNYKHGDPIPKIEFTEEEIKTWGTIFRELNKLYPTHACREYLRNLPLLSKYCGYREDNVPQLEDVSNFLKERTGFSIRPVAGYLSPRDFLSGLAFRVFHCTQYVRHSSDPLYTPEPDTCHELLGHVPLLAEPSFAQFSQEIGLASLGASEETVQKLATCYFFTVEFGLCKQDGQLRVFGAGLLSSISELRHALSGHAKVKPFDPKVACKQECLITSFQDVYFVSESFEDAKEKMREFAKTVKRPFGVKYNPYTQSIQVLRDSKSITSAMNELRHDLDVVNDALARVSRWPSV
How it was run: (§1)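 Rats given test drug s.c. in the neck as hydrochloride (5 mL/kg), not reserpine-pretreated; 30 min later NSD 1015 (60 mg/kg, i.e. 287 μmol/kg sc), killed 30 min after that. Brain regions dissected. 5-HTP measured by ion-pair reversed-phase HPLC with electrochemical detection. Mean ± SEM, n = 15 controls, 3–5 per dose; ANOVA with Dunnett's t test vs controls.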

[2] = biological target: T1, Tryptophan 5-hydroxylase 1 (Rattus norvegicus); assay: Compound was tested for its effect on NSD 1015 induced accumulation of 5-HTP(ng/g) in rats in limbic system at a dosage of 10 umol/kg; format: functional, tissue-based; how it was run: as §1
Rattus norvegicus [3] = assay: No of rats exhibiting 5-HT motor syndrome tested in reserpinized rats at a subcutaneous dose of 10 umol/kg; 0 rats out of 4 showed activity; format: functional
[4] = biological target: T1, Tryptophan 5-hydroxylase 1 (Rattus norvegicus); assay: Compound was tested for its effect on NSD 1015 induced accumulation of 5-HTP(ng/g) in rats in corpus striatum at a dosage of 32 umol/kg; format: functional, tissue-based; how it was run: as §1
Rattus norvegicus [5] = assay: No of rats exhibiting 5-HT motor syndrome tested in reserpinized rats at a subcutaneous dose of 32 umol/kg; 4 rats out of 4 showed activity; format: functional
[6] = biological target: T1, Tryptophan 5-hydroxylase 1 (Rattus norvegicus); assay: Approximate dose levels for a half maximal reduction of 5-HTP levels; format: functional; how it was run: as §1
[7] = biological target: T1, Tryptophan 5-hydroxylase 1 (Rattus norvegicus); assay: Compound was tested for its effect on NSD 1015 induced accumulation of 5-HTP(ng/g) in rats in limbic system at a dosage of 32 umol/kg; format: functional, tissue-based; how it was run: as §1
[8] = biological target: T2, 5-hydroxytryptamine receptor 1A (Rattus norvegicus, UniProt P19327); assay: Concentration of compound required to inhibit cortical 5-hydroxytryptamine 1A receptor binding sites in rat brain was evaluated; format: tissue-based
T2 sequence (P19327 whole entry): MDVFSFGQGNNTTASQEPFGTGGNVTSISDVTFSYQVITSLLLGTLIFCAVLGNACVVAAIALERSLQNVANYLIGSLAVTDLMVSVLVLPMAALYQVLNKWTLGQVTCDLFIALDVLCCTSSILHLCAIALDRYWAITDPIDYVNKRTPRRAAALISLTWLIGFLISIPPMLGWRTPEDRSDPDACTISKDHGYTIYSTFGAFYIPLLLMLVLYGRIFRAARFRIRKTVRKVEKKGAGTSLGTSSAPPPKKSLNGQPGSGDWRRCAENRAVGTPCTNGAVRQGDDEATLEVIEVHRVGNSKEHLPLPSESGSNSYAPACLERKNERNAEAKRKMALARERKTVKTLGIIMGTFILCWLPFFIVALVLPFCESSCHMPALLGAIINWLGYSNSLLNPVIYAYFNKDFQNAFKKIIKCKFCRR

Rattus norvegicus [9] = assay: No of rats exhibiting 5-HT motor syndrome tested in reserpinized rats at a subcutaneous dose of 0.32 umol/kg; 4 rats out of 4 showd activity; format: functional
Rattus norvegicus [10] = assay: No of rats exhibiting 5-HT motor syndrome tested in reserpinized rats at a subcutaneous dose of a. 0.1 umol/kg; 0 rats out of 4 showed activity; format: functional
[11] = biological target: T1, Tryptophan 5-hydroxylase 1 (Rattus norvegicus); assay: Compound was tested for its effect on NSD 1015 induced accumulation of 5-HTP(ng/g) in rats in limbic system at a dosage of 0.10 umol/kg; format: functional, tissue-based; how it was run: as §1
[12] = biological target: T1, Tryptophan 5-hydroxylase 1 (Rattus norvegicus); assay: Compound was tested for its effect on NSD 1015 induced accumulation of 5-HTP(ng/g) in rats in limbic system at a dosage of 0.032 umol/kg; format: functional; how it was run: as §1
[13] = biological target: T1, Tryptophan 5-hydroxylase 1 (Rattus norvegicus); assay: Compound was tested for its effect on NSD 1015 induced accumulation of 5-HTP(ng/g) in rats in corpus striatum at a dosage of 1.0 umol/kg; format: functional; how it was run: as §1
Rattus norvegicus [14] = assay: No of rats exhibiting 5-HT motor syndrome tested in reserpinized rats at a subcutaneous dose of 1.0 umol/kg; 3 rats out of 3 showed activity; format: functional
[15] = biological target: T1, Tryptophan 5-hydroxylase 1 (Rattus norvegicus); assay: Compound was tested for its effect on NSD 1015 induced accumulation of 5-HTP(ng/g) in rats in corpus striatum at a dosage of 0.032 umol/kg; format: functional; how it was run: as §1
[16] = biological target: T1, Tryptophan 5-hydroxylase 1 (Rattus norvegicus); assay: Compound was tested for its effect on NSD 1015 induced accumulation of 5-HTP(ng/g) in rats in limbic system at a dosage of 1.0 umol/kg; format: functional, tissue-based; how it was run: as §1
[17] = biological target: T1, Tryptophan 5-hydroxylase 1 (Rattus norvegicus); assay: Compound was tested for its effect on NSD 1015 induced accumulation of 5-HTP(ng/g) in rats in limbic system at a dosage of 0.32 umol/kg; format: functional, tissue-based; how it was run: as §1
[18] = biological target: T1, Tryptophan 5-hydroxylase 1 (Rattus norvegicus); assay: Compound was tested for its effect on NSD 1015 induced accumulation of 5-HTP in rats corpus striatum at a dosage of 0.10 umol/kg; format: functional, tissue-based; how it was run: as §1
[19] = biological target: T1, Tryptophan 5-hydroxylase 1 (Rattus norvegicus); assay: Compound was tested for its effect on NSD 1015 induced accumulation of 5-HTP in rats in corpus striatum at a dosage of 0.32 umol/kg; format: functional, tissue-based; how it was run: as §1
Rattus norvegicus [20] = assay: No of rats exhibiting 5-HT motor syndrome rats tested in reserpinized rats at a subcutaneous dose of 10 umol/kg; 4 rats out of 4; format: functional
Rattus norvegicus [21] = assay: Number of rats exhibiting 5-HT motor syndrome in reserpinized rats at a subcutaneous dose of 1.0 umol/kg; 0 rats out of 3 showed activity; format: functional
Rattus norvegicus [22] = assay: No of rats exhibiting 5-HT motor syndrome tested in reserpinized rats at a subcutaneous dose of 3.2 umol/kg; 0 rats out of 4 showed activity; format: functional
[23] = biological target: T1, Tryptophan 5-hydroxylase 1 (Rattus norvegicus); assay: Compound was tested for its effect on NSD 1015 induced accumulation of 5-HTP(ng/g) in rats in corpus striatum at a dosage of 3.2 umol/kg; format: functional; how it was run: as §1
[24] = biological target: T1, Tryptophan 5-hydroxylase 1 (Rattus norvegicus); assay: Compound was tested for its effect on NSD 1015 induced accumulation of 5-HTP(ng/g) in rats in limbic system at a dosage of 3.2 umol/kg; format: functional, tissue-based; how it was run: as §1
[25] = biological target: T1, Tryptophan 5-hydroxylase 1 (Rattus norvegicus); assay: Compound was tested for its effects on NSD 1015 induced accumulation of 5-HTP(ng/g) in rats in limbic system at a dosage of 0.10 umol/kg; format: functional, tissue-based; how it was run: as §1
Rattus norvegicus [26] = assay: No of rats exhibiting 5-HT motor syndrome rats tested in reserpinized rats at a subcutaneous dose of 32 umol/kg; 3 rats out of 3; format: functional
Rattus norvegicus [27] = assay: No of rats exhibiting 5-HT motor syndrome tested in reserpinized rats at a subcutaneous dose of 1.0 umol/kg; 4 rats out of 5 showed activity; format: functional
Rattus norvegicus [28] = assay: No of rats exhibiting 5-HT motor syndrome tested in reserpinized rats at a subcutaneous dose of 0.32 umol/kg; 0 rats out of 5 showed activity; format: functional

Structure (SMILES) | Activity [1] [ng/g] | Activity [2] [ng/g] | ED50 [6] [µmol/kg] | IC50 [8] [nM] | Activity [11] [ng/g] | Activity [12] [ng/g] | Activity [13] [ng/g] | Activity [15] [ng/g] | Activity [16] [ng/g] | Activity [17] [ng/g] | Activity [18] [ng/g] | Activity [19] [ng/g] | also measured
CCCCN(CCCC)[C@@H]1CCc2cccc(O)c2C1 | 80 | 145 | 20 | 109 |  |  |  |  |  |  |  |  | Activity (Rattus norvegicus [3]): 0; Activity [4]: 63 ng/g; Activity (Rattus norvegicus [5]): 4; Activity [7]: 106 ng/g
CCN(CC)[C@@H]1CCc2cccc(O)c2C1 |  |  | 0.05 | 9.65 | 110 | 131 | 47 | 87 | 72 | 70 | 68 | 50 | Activity (Rattus norvegicus [9]): 4; Activity (Rattus norvegicus [10]): 0; Activity (Rattus norvegicus [14]): 3
CN(C)[C@@H]1CCc2cccc(O)c2C1 | 44 | 89 | 1 | 75 |  |  | 76 |  | 110 | 130 | 88 | 79 | Activity (Rattus norvegicus [20]): 4; Activity (Rattus norvegicus [21]): 0; Activity (Rattus norvegicus [22]): 0; Activity [23]: 67 ng/g; Activity [24]: 90 ng/g; Activity [25]: 172 ng/g; Activity (Rattus norvegicus [26]): 3
CCCN(CCC)[C@H]1CCc2cccc(O)c2C1 |  |  | 0.2 |  | 154 | 157 | 53 | 95 | 75 | 114 | 94 | 61 | Activity (Rattus norvegicus [27]): 4; Activity (Rattus norvegicus [28]): 0
